Laboratory results as given in ChEMBL document CHEMBL3585325, “Discovery of (1R,2S)-2-{[(2,4-Dimethylpyrimidin-5-yl)oxy]methyl}-2-(3-fluorophenyl)-N-(5-fluoropyridin-2-yl)cyclopropanecarboxamide (E2006): A Potent and Efficacious Oral Orexin Receptor Antagonist” (J Med Chem, 2015).

Tests used:
[1] = biological target: Voltage-gated inwardly rectifying potassium channel KCNH2 (Homo sapiens, UniProt Q12809); test: Inhibition of human ERG
[2] = Tmax in C57BL/6NCrlCrlj mouse at 30 mg/kg, po by LC-MS/MS analysis; format: ADME, organism-based; conditions: in vivo
[3] = biological target: T1, Orexin/Hypocretin receptor type 1 (Homo sapiens, UniProt O43613); test: Binding affinity to human OX1R expressed in HEK-293 cells assessed as inhibition of orexin A-induced calcium accumulation by FLIPR assay; format: cell-based, HEK293
T1 sequence (O43613 whole entry): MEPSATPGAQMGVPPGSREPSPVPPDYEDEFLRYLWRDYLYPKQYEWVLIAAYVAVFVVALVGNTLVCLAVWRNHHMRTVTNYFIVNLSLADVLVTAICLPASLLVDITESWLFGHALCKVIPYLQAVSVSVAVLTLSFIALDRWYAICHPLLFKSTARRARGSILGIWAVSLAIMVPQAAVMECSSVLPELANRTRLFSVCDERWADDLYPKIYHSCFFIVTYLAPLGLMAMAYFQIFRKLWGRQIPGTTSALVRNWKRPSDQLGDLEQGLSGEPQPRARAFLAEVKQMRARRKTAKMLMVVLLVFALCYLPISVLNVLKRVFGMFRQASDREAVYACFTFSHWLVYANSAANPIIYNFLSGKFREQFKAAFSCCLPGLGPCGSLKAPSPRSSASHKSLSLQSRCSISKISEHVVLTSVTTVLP
How it was run: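 HEK-293 cells expressing human OX1R, seeded at 16000 cells/well and grown overnight at 37 °C, then loaded with Calcium 4 dye in HEPES buffer with 0.1% BSA (1 h at 37 °C, 15 min at RT). Compound was equilibrated 30 min at RT before orexin-A was added. Fluorescence read at ex 480/em 540 nm on FDSS6000; response taken as peak/baseline ratio. Orexin-A EC50 was determined in each experiment.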

[4] = AUC (0 to infinity) in C57BL/6NCrlCrlj mouse at 30 mg/kg, po by LC-MS/MS analysis; format: ADME, organism-based; design: dose 30 mg/kg, time infinity, route oral; conditions: in vivo
[5] = Metabolic stability in human liver microsomes assessed as residual ratio at 0.1 uM after 15 mins by LC-MS analysis; format: ADME; conditions: read-out: Stability
How it was run: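 Compound at 0.1 μM in 0.1% DMSO incubated with human liver microsomes (0.2 mg/mL), with or without an NADPH-generating system, for 15 min at 37 °C. Reaction stopped with acetonitrile/methanol (7:3) containing propranolol internal standard. Parent compound was measured by LC-MS; residual ratio given with NADPH relative to without.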

[6] = Drug uptake in C57BL/6NCrlCrlj mouse CSF at 10 mg/kg, po administered as single dose measured after 1 hr by LC-MS/MS analysis; format: ADME, organism-based, Cerebrospinal fluid; conditions: read-out: Drug uptake
How it was run: (§1)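 Male C57BL/6NCrlCrlj mice given a single 10 mg/kg oral dose as a suspension in 0.5% aqueous methylcellulose. At 1 or 3 h, under pentobarbital anesthesia, CSF was taken from the cisterna magna and then blood from the abdominal aorta (spun to plasma). Samples were acetonitrile-precipitated with deuterated internal standard and run by LC-MS/MS. Values are mean with SEM.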

[7] = Half life in C57BL/6NCrlCrlj mouse at 1 mg/kg, iv by LC-MS/MS analysis; format: ADME, organism-based; conditions: in vivo
How it was run: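 Male C57BL/6NCrlCrlj mice dosed intravenously at 1 mg/kg in 10% DMSO in water. Blood was taken from the tail vein at set time points and spun to plasma. Concentrations were measured by LC-MS/MS (MRM, positive mode) against a 1/x²-weighted standard curve with internal standard. Parameters came from noncompartmental analysis.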

CYP3A = CYP3A (Homo sapiens, UniProt P08684+P20815+P24462+Q9HB55); test: Inhibition of CYP3A in human liver microsomes assessed as enzyme activity using midazolam as substrate incubated for 30 mins prior to substrate addition for 10 mins by LC-MS/MS analysis; format: ADME; conditions: probe midazolam
How it was run: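 Compound preincubated 30 min at 37 °C with human liver microsomes (0.2 mg/mL), with or without an NADPH-generating system. The mix was diluted 10-fold into a marker-substrate cocktail plus NADPH system and incubated 10 min at 37 °C. Marker metabolites were measured by LC-MS/MS; residual activity with NADPH was expressed relative to without.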

Cytochrome P450 2C8 = biological target: T2, Cytochrome P450 2C8 (Homo sapiens, UniProt P10632); test: Inhibition of CYP2C8 in human liver microsomes using rosiglitazone as susbtrate incubated for 30 mins prior to substrate addition for 10 mins by LC-MS/MS analysis; format: ADME
T2 sequence (P10632 whole entry): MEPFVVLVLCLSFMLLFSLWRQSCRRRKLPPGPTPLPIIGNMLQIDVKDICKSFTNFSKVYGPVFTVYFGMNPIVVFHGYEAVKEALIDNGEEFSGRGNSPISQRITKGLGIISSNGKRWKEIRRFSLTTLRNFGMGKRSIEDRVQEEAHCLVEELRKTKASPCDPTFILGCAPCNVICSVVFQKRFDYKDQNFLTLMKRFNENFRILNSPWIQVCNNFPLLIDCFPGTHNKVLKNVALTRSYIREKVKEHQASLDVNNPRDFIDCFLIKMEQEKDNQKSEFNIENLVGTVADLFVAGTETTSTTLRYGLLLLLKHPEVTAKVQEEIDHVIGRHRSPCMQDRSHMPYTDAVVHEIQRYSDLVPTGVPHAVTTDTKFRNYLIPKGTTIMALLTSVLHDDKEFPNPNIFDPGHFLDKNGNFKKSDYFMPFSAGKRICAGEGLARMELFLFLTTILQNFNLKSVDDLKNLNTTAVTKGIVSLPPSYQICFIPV

[8] = Plasma concentration in C57BL/6NCrlCrlj mouse at 10 mg/kg, po administered as single dose measured after 3 hrs by LC-MS/MS analysis; format: ADME, organism-based; how it was run: as §1
Mus musculus = test: Sleep promoting activity in C57BL/6NCrlCrlj mouse assessed as increase in REM sleep at 10 mg/kg, po administered immediately prior to beginning of dark cycle measured during first 3 hrs after drug administration by electroencephalogram/electromyogram analysis (reference value: 0.6 min); format: functional
How it was run: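 Male C57BL/6NCrlCrlj mice implanted with EEG/EMG electrodes were dosed orally in 10% Cremophor EL, 5% DMSO in saline just before lights-off (ZT12) and recorded from ZT12 to ZT20. Group sizes were n=6 dosed and n=7 vehicle. Stages were scored by software with blinded visual confirmation; cumulative first-3-h times are mean with SEM. Dunnett's test was run after one-way ANOVA.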

[9] = Half life in C57BL/6NCrlCrlj mouse at 30 mg/kg, po by LC-MS/MS analysis; format: ADME, organism-based; conditions: in vivo
[10] = Cmax in C57BL/6NCrlCrlj mouse at 30 mg/kg, po by LC-MS/MS analysis; format: ADME, organism-based; design: dose 30 mg/kg, route oral; conditions: in vivo
[11] = biological target: T1, Orexin/Hypocretin receptor type 1; test: Binding affinity to human OX1R by radioligand displacement binding assay
How it was run: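 Ki values come from single experiments run in triplicate.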

[12] = Drug uptake in C57BL/6NCrlCrlj mouse CSF at 10 mg/kg, po administered as single dose measured after 3 hrs by LC-MS/MS analysis; format: ADME, organism-based, Cerebrospinal fluid; conditions: read-out: Drug uptake; how it was run: as §1
[13] = Plasma protein binding in C57BL/6N mouse at 10 mg/kg, po administered as single dose by equilibrium dialysis method; format: ADME, organism-based; conditions: read-out: PPB (converted)

Voltage-gated inwardly rectifying potassium channel KCNH2, sequence (Q12809 whole entry): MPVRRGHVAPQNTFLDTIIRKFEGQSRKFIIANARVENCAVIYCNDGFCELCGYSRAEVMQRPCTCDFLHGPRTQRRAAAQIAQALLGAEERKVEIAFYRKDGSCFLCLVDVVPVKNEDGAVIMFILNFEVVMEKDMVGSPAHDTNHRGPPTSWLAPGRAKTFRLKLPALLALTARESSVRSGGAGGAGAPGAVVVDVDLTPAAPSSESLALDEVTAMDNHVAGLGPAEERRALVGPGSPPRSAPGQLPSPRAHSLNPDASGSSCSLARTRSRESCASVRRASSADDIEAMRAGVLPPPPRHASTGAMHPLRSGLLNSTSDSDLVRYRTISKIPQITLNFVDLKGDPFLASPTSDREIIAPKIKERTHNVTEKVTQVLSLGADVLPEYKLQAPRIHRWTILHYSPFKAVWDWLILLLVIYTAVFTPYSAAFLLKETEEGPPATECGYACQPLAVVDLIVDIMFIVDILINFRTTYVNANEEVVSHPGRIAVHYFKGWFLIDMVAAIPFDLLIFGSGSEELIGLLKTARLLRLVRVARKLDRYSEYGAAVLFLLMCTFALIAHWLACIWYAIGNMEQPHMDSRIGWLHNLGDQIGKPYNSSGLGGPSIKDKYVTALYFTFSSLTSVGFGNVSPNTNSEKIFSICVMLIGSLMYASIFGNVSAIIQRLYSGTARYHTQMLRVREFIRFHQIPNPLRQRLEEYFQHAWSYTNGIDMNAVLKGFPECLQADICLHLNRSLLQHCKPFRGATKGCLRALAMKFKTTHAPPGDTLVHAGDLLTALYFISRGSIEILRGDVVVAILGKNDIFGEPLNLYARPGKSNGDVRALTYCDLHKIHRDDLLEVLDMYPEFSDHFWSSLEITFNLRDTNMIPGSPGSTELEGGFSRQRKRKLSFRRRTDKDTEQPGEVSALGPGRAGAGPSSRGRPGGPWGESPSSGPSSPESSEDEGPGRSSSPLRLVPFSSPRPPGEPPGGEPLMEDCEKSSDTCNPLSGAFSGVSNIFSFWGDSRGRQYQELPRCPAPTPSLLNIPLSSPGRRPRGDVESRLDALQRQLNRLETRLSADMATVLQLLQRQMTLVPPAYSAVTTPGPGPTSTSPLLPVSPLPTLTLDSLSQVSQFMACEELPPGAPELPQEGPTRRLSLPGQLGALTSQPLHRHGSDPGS

## Cc1ncc(OC[C@@]2(c3cccc(F)c3)C[C@H]2C(=O)Nc2ccc(F)cn2)c(C)n1 [LEMBOREXANT]
[1]
  IC50: 6.1 µM
[2]
  Tmax: 1 h
[3]
  Ki: 0.0057 µM
[4]
  AUC(0-inf): 4130 ng·h/mL
[5]
  remaining at 0.25 h, 0.1 µM: 90%
[6]
  concentration at 1 h: 32.8 nM
[7]
  half-life: 2.16 h
CYP3A
  IC50 at 30 min: > 20 µM
Cytochrome P450 2C8
  IC50: > 20 µM
[8]
  concentration at 3 h: 158 nM
Mus musculus
  Time: 3.6 min
[9]
  half-life: 1.94 h
[10]
  Cmax: 961 ng/mL
[11]
  Ki: 0.006 µM
[12]
  concentration at 3 h: 7.6 nM
[13]
  fraction unbound: 0.148
